# Source: publication PMC8380758 (ACS chemical biology, 2021)
# No end group written: not given here.
# T1: PHD1 domain of histone demethylase KDM5A (S287–E344) (UniProt P29375 287-344, 15N- or 13C-,15N-labeled)
# T1 sequence (looked up): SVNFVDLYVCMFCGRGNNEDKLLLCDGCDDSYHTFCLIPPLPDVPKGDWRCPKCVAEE
# T2: GST–PHD1 WT (KDM5A S287–K347) (UniProt P29375 287-347)
# T2 sequence (looked up): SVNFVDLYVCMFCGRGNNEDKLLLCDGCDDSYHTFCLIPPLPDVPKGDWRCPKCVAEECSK
# T3: GST–PHD1 D292N (KDM5A S287–K347) (UniProt P29375 287-347, D292N)
# T3 sequence (looked up): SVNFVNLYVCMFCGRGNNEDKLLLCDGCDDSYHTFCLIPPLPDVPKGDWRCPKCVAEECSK
# T4: GST–PHD1 V330A (KDM5A S287–K347) (UniProt P29375 287-347, V330A)
# T4 sequence (looked up): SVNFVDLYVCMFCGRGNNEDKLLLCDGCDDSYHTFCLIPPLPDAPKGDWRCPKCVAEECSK
# T5: GST–PHD1 Y294A (KDM5A S287–K347) (UniProt P29375 287-347, Y294A)
# T5 sequence (looked up): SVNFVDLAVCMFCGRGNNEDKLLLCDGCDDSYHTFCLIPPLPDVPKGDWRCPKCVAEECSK
# Key:
# [1] = test system: PHD1 (S287–E344) of KDM5A; assay: 2D 1H,15N HSQC NMR peptide titration; assay type: binding; conditions: 200 μM 15N-labeled PHD1, 298 K, pH 7.5
# Summary of the method: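 15N-labelled KDM5A PHD1 (S287–E344) from GST fusion, GST removed by TEV, then Ni-resin pass and gel filtration. […] Buffer was 50 mM HEPES, NaCl, 0.5 mM TCEP, 0.1 mM ZnCl2, pH 7.5, 5% D2O, 298 K. CSP = √[(ΔH² + (0.2ΔN)²)/2].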
# GST–PHD1 (KDM5A) Y294F = assay: Fluorescence polarization binding, Y294F mutant; conditions: FP, H3K4 10mer peptides
# PHD1KDM5B = conditions: ref [13],[14]; cited from earlier work
# [2] = biological target: T1, PHD1 domain of histone demethylase …; assay: NMR titration
# [3] = biological target: T2, GST–PHD1 WT (KDM5A S287–K347); assay: fluorescence polarisation
# [4] = biological target: T3, GST–PHD1 D292N (KDM5A S287–K347); assay: fluorescence polarisation
# [5] = biological target: T4, GST–PHD1 V330A (KDM5A S287–K347); assay: fluorescence polarisation
# [6] = biological target: T5, GST–PHD1 Y294A (KDM5A S287–K347); assay: fluorescence polarisation
impact of mutation on binding (GST–PHD1 (KDM5A) Y294F),binding result [2],binding result [3],binding result [4],binding result [5],binding result [6],Molecule,interaction strength indicated by slow–intermediate exchange [1],Kd (PHD1KDM5B) [µM]
,,,,,,H3 10mer: H3 10mer (A1–S10),low–micromolar affinity,
,,,,,,H3K4me1: H3K4me1 10mer peptide,"strong interactions, comparable to those with unmodified H3",
minimal impact on binding,,,,,,H3K4me2: H3K4me2 10mer peptide,,> 80
minimal impact on binding,,,,,,H3K4me3: H3K4me3 10mer peptide,,> 80
,binds,binds,binds,,,"ARTKQTARKS (peptide, UniProt P68431 2-11, looked up) [histone H3 10mer peptide (A1–S10), unmodified]",,
,binds,binds,binds,binds,binds,"ARTK(Me3)QTARKS (peptide, UniProt P68431 2-11, looked up) [histone H3K4me3 10mer peptide]",,
,binds,binds,binds,binds,binds,"ARTK(Me)QTARKS (peptide, UniProt P68431 2-11, looked up) [histone H3K4me1 10mer peptide]",,
,binds,binds,binds,binds,binds,"ARTK(Me2)QTARKS (peptide, UniProt P68431 2-11, looked up) [histone H3K4me2 10mer peptide]",,
